Only some compounds are listed: those with a hit (about 4.8% of all), similar ones and a draw of the others.
PAFAH1B3 FP inh = PAFAH1B3 enzyme inhibitors, primary screen, biochemical, fluorescence polarization, human. inhibition, % at 3.39 µM. Platelet-activating factor acetylhydrolase IB subunit alpha1 (Homo sapiens), Q15102. 340,000 compounds, 0.28% hits. recombinant PAFAH1B3, FP-rhodamine probe;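 active = inhibition above the screen-wide average of all tested compounds plus 3 SD, cut at about 25% in these data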;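 also: 0% = enzyme with DMSO only and 100% = wells lacking PAFAH1B3 protein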
PAFAH1B2 inh = PAFAH1B2 enzyme inhibitors, primary screen, biochemical, fluorescence polarization, human; inhibition, % at 3.39 µM; recombinant PAFAH1B2, FP-rhodamine activity probe; AID 492953, 2010; 340,000 compounds, 1.2% hits;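 active = inhibition above the mean of all tested compounds plus 3 SD, cut at about 24% in these data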;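 also: 0% = enzyme with DMSO and 100% = wells lacking PAFAH1B2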
NR3A LBD binder = binders of NR3A ligand-binding domain, primary screen, biophysical, differential scanning fluorimetry, uHTS; Glutamate receptor ionotropic, NMDA 3A (GRIN3A) ligand-binding domain; NR3A LBD differential scanning fluorimetry, Tm shift; 0% = protein alone, 100% = glycine-bound protein; 340,000 compounds, 2.5% hits; Tm shift relative to glycine control, % at 25 µM;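 active = melting temperature shift of at least 10% of the positive control shift, at one fixed dose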
UCH37 inh = inhibitors of human UCH37 deubiquitinase, primary screen, biochemical, Ub-AMC cleavage, fluorescence | Ubiquitin carboxyl-terminal hydrolase isozyme L5 (Homo sapiens), Q9Y5K5 | purified proteasome/UCH37 | inhibition, % (no concentration beside the values) | 330,000 compounds, 0.33% hits;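 active = mean inhibition over replicate wells above about 20%, limit read from the data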;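 also: 0% = compound-free wells with enzyme and 100% = wells lacking proteasome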
Target sequence (Q9Y5K5 whole entry, looked up): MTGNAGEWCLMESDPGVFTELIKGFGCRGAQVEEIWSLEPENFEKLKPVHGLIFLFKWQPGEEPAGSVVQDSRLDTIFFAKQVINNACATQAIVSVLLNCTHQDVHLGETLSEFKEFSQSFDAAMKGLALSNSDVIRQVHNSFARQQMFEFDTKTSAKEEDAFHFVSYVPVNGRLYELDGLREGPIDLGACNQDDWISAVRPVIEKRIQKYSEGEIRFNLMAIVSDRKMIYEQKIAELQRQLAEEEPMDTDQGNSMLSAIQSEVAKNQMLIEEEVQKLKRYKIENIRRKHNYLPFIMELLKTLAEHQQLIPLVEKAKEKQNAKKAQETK
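System: Proteasome-associated human UCH37 deubiquitinase; Input: 0.15 nM proteasome in added enzyme buffer; Also added: Ub-AMC substrate from 1 µM stock; Incubation: 30 min compound-proteasome preincubation then 25 min substrate reaction, room temperature; Detection: fluorescence, ex 355 nm, em 460 nm; Read-out: % inhibition of Ub-AMC cleavage fluorescence; Benchmarks: no-proteasome and no-compound wells.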
PAFAH2 FP inh = PAFAH2 enzyme inhibitors, primary screen, biochemical, fluorescence polarization, human; recombinant PAFAH2, FP-rhodamine activity probe; inhibition, % at 3.39 µM; 340,000 compounds, 0.99% hits;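 active = inhibition above the mean over all tested compounds plus 3 SD, cut at about 30% in these data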;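 also: inhibitors block probe labeling of enzyme so polarization drops; 0% = enzyme with DMSO and 100% = wells lacking PAFAH2 protein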
pPAFAH inh = pPAFAH enzyme inhibitors, primary screen, biochemical, fluorescence polarization, human | Platelet-activating factor acetylhydrolase (Homo sapiens), Q13093 | recombinant pPAFAH, FP-rhodamine probe fluorescence polarization | inhibition, % at 3.39 µM | 330,000 compounds, 1.5% hits | AID 463082, 2010;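 active = inhibition above the mean inhibition across the screen plus 3 SD, cut at about 25% in these data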;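 also: inhibitors block binding of the rhodamine activity-based probe so polarization drops; 0% = enzyme with DMSO and 100% = wells lacking pPAFAH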
PAFAH2 confirm = PAFAH2 enzyme inhibitors, confirmation, biochemical, fluorescence polarization, human; AID 493030, 2011; inhibition, % at 3.39 µM; shares compounds with PAFAH2 FP inh; recombinant PAFAH2, FP-rhodamine activity probe; 2,300 compounds, 65% hits;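 active = mean inhibition over three repeats above a set limit taken from the earlier primary screen, cut at about 30% in these data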;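 also: inhibitor blocks binding of rhodamine activity probe so polarization falls; 0% = enzyme with DMSO and 100% = wells lacking PAFAH2 protein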
Active calls of the source: *; x = no result shown.

SMILES | PAFAH1B3 FP inh | PAFAH1B2 inh | NR3A LBD binder | UCH37 inh | PAFAH2 FP inh | pPAFAH inh | PAFAH2 confirm
CCOc1ccc(NC(=O)COC(=O)CC2CCCCC2)cc1 | -3 | 3 | 1 | 2 | 45* | 16 | 41*
COc1ccc(/C=C/C(=O)OCC(=O)NC2CCCC2)c(OC)c1 | 4 | 3 | 0 | -1 | 86* | 23 | 85*
CON=CNC(=O)c1ccc([N+](=O)[O-])c(CS(=O)(=O)c2ccc(Cl)cc2)c1 | x | x | x | 2 | x | x | x
O=C(COC(=O)C1CC1)NC(=O)c1ccccc1 | 2 | 11 | 1 | 4 | 32* | 0 | 13
CC(NC(=O)COC(=O)c1ccccc1SCC(=O)N1CCCC1)c1ccccc1 (centres undefined) | 1 | 2 | 1 | 1 | 51* | 6 | 42*
O=C(NN1CCOCC1)c1ccccc1NS(=O)(=O)c1ccc(F)cc1F | 3 | 3 | 0 | 0 | 70* | 0 | 78*
O=c1oc(-c2ccccc2)nc2sc3c(c12)CCCC3 | 6 | -1 | 2 | -4 | 49* | -5 | 37*
COc1ccc(C(=O)/C=C2\Sc3ccccc3N2C)cc1 | x | x | 6 | -62 | x | 1 | x
c1ccc(Nc2nc(-c3cccs3)cs2)nc1 | 1 | 3 | -1 | 1 | 10 | 11 | x
COc1ccc(C=NNC(=S)Nc2ccccc2)cc1COc1ccc(F)cc1F | x | x | x | 2 | x | x | x
Cc1cc(C)cc(Nc2ccc(C(=O)O)cc2N)c1 | 12 | 6 | -1 | 0 | 17 | 18 | x
O=c1oc(-c2cccc(Cl)c2)nc2c1cnn2-c1ccccc1 | 6 | -3 | 0 | -376 | 70* | 20 | 52*
Cc1cccc(C)c1NC(=O)CN(C)C(=O)c1ccc2nc[nH]c2c1 | 5 | 3 | -1 | 3 | 6 | 16 | x
CN(C)C=Nc1[nH]ncc1C#N | x | x | x | -2 | x | x | x
CN(C)S(=O)(=O)c1cccc(COC(=O)c2ccc3c(c2)OCO3)c1 | 3 | 3 | -4 | 4 | 31* | 8 | 25
COc1ccccc1C/C(N)=N/OC(=O)c1ccc2c(c1)OCO2 | 1 | 3 | -1 | 0 | 77* | 0 | 79*
Cc1ccc(C)c(N2CCN(S(=O)(=O)c3ccc4c(c3)NC(=O)CC(=O)N4)CC2)c1 | 8 | 5 | 0 | 2 | 2 | 5 | x
CC(C)NC(=O)COC(=O)c1ccc(NS(=O)(=O)c2ccc3c(c2)OCCO3)cc1 | 5 | -4 | 0 | 1 | 51* | 20 | 43*
O=S(=O)(c1cccc(NC(=S)N2CCN(c3ccc(F)cc3)CC2)c1)C(F)F | 2 | 8 | -4 | 0 | 5 | -4 | x
Cc1cc2nc(-c3ccc(SCC(=O)NC(C)C)nc3)[nH]c2cc1C | x | x | x | x | x | -1 | x
COCCN1C=C2C(=O)C(C)(OC(=O)CCC(=O)OC)C(=O)C(Br)=C2C=C1c1ccc(OC)cc1 (centres undefined) | 8 | 13 | 1 | x | 1 | 9 | x
O=C(/C=C/c1ccccc1Cl)NC1CCCCC1 | 2 | -2 | 0 | 3 | -5 | -6 | x
CC(C)(C)S(=O)(=O)c1cnc2c(S(=O)(=O)c3ccccc3)cnn2c1N | 1 | -2 | 0 | 6 | 30* | 5 | 0
CC(C)NC(=O)COC(=O)c1ccc(O)cc1 | 5 | 3 | 5 | 1 | 48* | -4 | 24
CC(=NNC(=O)CSCc1ccccc1Cl)c1cc(O)ccc1O | x | x | x | 3 | x | x | x
O=C(O)c1ccc(NN=Cc2ccc(F)c(F)c2)cc1 | x | x | x | 20 | x | x | x
FC(F)(F)c1nc2ccccc2nc1NN=Cc1ccccc1 | x | x | x | 0 | x | x | x
O=C(COC(=O)c1ccccc1F)Nc1ccc2c(c1)OCCO2 | 8 | 4 | 2 | 1 | 70* | x | 52*
